Assay results published in ChEMBL document CHEMBL1641387, “Antiproliferative effects of saponins from the roots of Platycodon grandiflorum on cultured human tumor cells” (J Nat Prod, 2010).
Activity calls are given as the source filed them. No cut-off for these calls is given here.

Tests used:
Assay type in all cases: functional, cell-based
[1] = (§1) Antiproliferative activity against human HCT15/CL02 cells after 48 hrs by sulforhodamine B assay; conditions: HCT-15, 48 h
Summary of the method: (§2)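 Cells kept in RPMI1640 with 5% FBS at 37 °C, 5% CO2. HCT15/CL02 is a line derived from HCT15 by stepwise doxorubicin exposure. Cells seeded and left 24 h to attach, then exposed continuously for 48 h to serially diluted saponins. Fixed with cold 10% TCA, 1 h at 4 °C, stained with 0.4% SRB, dye solubilized in 10 mM Tris (pH 10.5), absorbance at 520 nm. Each run in triplicate; IC50 by nonlinear regression, mean ± SD of three independent experiments.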

HCT-15 [2] = assay: Antiproliferative activity against human HCT15 cells after 48 hrs by sulforhodamine B assay; conditions: for IC50: HCT-15, 48 h; summary of the method: as §2
[3] = (§3) Antiproliferative activity against human MESSA cells after 48 hrs by sulforhodamine B assay; conditions: MES-SA; summary of the method: as §2
[4] = (§4) Antiproliferative activity against human MESSA/DX5 cells after 48 hrs by sulforhodamine B assay; conditions: MES-SA/Dx5, 48 h; summary of the method: as §2
HCT-15 [5] = assay: as §1; summary of the method: as §2
MES-SA = assay: as §3; summary of the method: as §2
MES-SA/Dx5 = assay: as §4; summary of the method: as §2

CC(=O)O[C@H]1[C@@H](O)[C@H](O[C@H]2[C@H](OC(=O)[C@]34CCC(C)(C)C[C@H]3C3=CC[C@@H]5[C@@]6(C)C[C@H](O)[C@H](O[C@@H]7O[C@H](CO)[C@@H](O)[C@H](O)[C@H]7O)C(CO)(CO)[C@@H]6CC[C@@]5(C)[C@]3(C)C[C@H]4O)OC[C@H](O)[C@@H]2O)O[C@@H](C)[C@@H]1O[C@@H]1OC[C@@H](O)[C@H](O[C@@H]2OC[C@](O)(CO)[C@H]2O)[C@H]1O
IC50 [1]: 4.2 µM | IC50 (HCT-15 [2]): 3.4 µM | IC50 [3]: 2.3 µM | IC50 [4]: 2.2 µM

CC(=O)O[C@H]1[C@@H](O)[C@H](O[C@H]2[C@H](OC(=O)[C@]34CCC(C)(C)C[C@H]3C3=CC[C@@H]5[C@@]6(C)C[C@H](O)[C@H](O[C@@H]7O[C@H](CO)[C@@H](O)[C@H](O)[C@H]7O)[C@@](C)(CO)[C@@H]6CC[C@@]5(C)[C@]3(C)C[C@H]4O)OC[C@H](O)[C@@H]2O)O[C@@H](C)[C@@H]1O[C@@H]1OC[C@@H](O)[C@H](O[C@@H]2OC[C@](O)(CO)[C@H]2O)[C@H]1O
IC50 [1]: > 10 µM | IC50 (HCT-15 [2]): 6.7 µM | IC50 [3]: 3.6 µM | IC50 [4]: 4.2 µM

CC(=O)O[C@H]1[C@H](O[C@H]2[C@H](OC(=O)[C@]34CCC(C)(C)C[C@H]3C3=CC[C@@H]5[C@@]6(C)C[C@H](O)[C@H](O[C@@H]7O[C@H](CO)[C@@H](O)[C@H](O)[C@H]7O)[C@@](C)(CO)[C@@H]6CC[C@@]5(C)[C@]3(C)C[C@H]4O)OC[C@H](O)[C@@H]2O)O[C@@H](C)[C@H](O[C@@H]2OC[C@@H](O)[C@H](O[C@@H]3OC[C@](O)(CO)[C@H]3O)[C@H]2O)[C@H]1O
IC50 [1]: > 10 µM | IC50 (HCT-15 [2]): > 10 µM | IC50 [3]: 6.3 µM | IC50 [4]: 6.2 µM

CC(=O)O[C@H]1[C@H](O[C@H]2[C@H](OC(=O)[C@]34CCC(C)(C)C[C@H]3C3=CC[C@@H]5[C@@]6(C)C[C@H](O)[C@H](O[C@@H]7O[C@H](CO)[C@@H](O)[C@H](O[C@@H]8O[C@H](CO)[C@@H](O)[C@H](O)[C@H]8O)[C@H]7O)[C@@](C)(CO)[C@@H]6CC[C@@]5(C)[C@]3(C)C[C@H]4O)OC[C@H](O)[C@@H]2O)O[C@@H](C)[C@H](O[C@@H]2OC[C@@H](O)[C@H](O[C@@H]3OC[C@](O)(CO)[C@H]3O)[C@H]2O)[C@H]1O
IC50 [1]: 5.8 µM | IC50 (HCT-15 [2]): 3.6 µM | IC50 [3]: 3.3 µM | IC50 [4]: 3.4 µM

C[C@@H]1O[C@@H](O[C@H]2[C@H](OC(=O)[C@]34CCC(C)(C)C[C@H]3C3=CC[C@@H]5[C@@]6(C)C[C@H](O)[C@H](O[C@@H]7O[C@H](CO)[C@@H](O)[C@H](O[C@@H]8O[C@H](CO)[C@@H](O)[C@H](O)[C@H]8O)[C@H]7O)C(CO)(CO)[C@@H]6CC[C@@]5(C)[C@]3(C)C[C@H]4O)OC[C@H](O)[C@@H]2O)[C@H](O)[C@H](O)[C@H]1O[C@@H]1OC[C@@H](O)[C@H](O)[C@H]1O
Activity (HCT-15 [5]): Active | Activity (HCT-15 [2]): Active | Activity (MES-SA): Active | Activity (MES-SA/Dx5): Active

CC(=O)O[C@H]1[C@@H](O)[C@H](O[C@H]2[C@H](OC(=O)[C@]34CCC(C)(C)C[C@H]3C3=CC[C@@H]5[C@@]6(C)C[C@H](O)[C@H](O[C@@H]7O[C@H](CO)[C@@H](O)[C@H](O[C@@H]8O[C@H](CO)[C@@H](O)[C@H](O)[C@H]8O)[C@H]7O)[C@@](C)(CO)[C@@H]6CC[C@@]5(C)[C@]3(C)C[C@H]4O)OC[C@H](O)[C@@H]2O)O[C@@H](C)[C@@H]1O[C@@H]1OC[C@@H](O)[C@H](O[C@@H]2OC[C@](O)(CO)[C@H]2O)[C@H]1O [2'OACETYLPOLYGALACIN D2]
IC50 [1]: 5.9 µM | IC50 (HCT-15 [2]): 3.6 µM | IC50 [3]: 3.4 µM | IC50 [4]: 3.4 µM

CC(=O)O[C@H]1[C@H](O[C@H]2[C@H](OC(=O)[C@]34CCC(C)(C)C[C@H]3C3=CC[C@@H]5[C@@]6(C)C[C@H](O)[C@H](O[C@@H]7O[C@H](CO)[C@@H](O)[C@H](O)[C@H]7O)C(CO)(CO)[C@@H]6CC[C@@]5(C)[C@]3(C)C[C@H]4O)OC[C@H](O)[C@@H]2O)O[C@@H](C)[C@H](O[C@@H]2OC[C@@H](O)[C@H](O[C@@H]3OC[C@](O)(CO)[C@H]3O)[C@H]2O)[C@H]1O [3'O-ACETYLPLATYCODIN D]
IC50 [1]: 4.1 µM | IC50 (HCT-15 [2]): 3.4 µM | IC50 [3]: 2.3 µM | IC50 [4]: 2.2 µM

COc1cc([C@@H]2c3cc4c(cc3[C@@H](O[C@@H]3O[C@@H]5CO[C@@H](C)O[C@H]5[C@H](O)[C@H]3O)[C@H]3COC(=O)[C@H]23)OCO4)cc(OC)c1O [ETOPOSIDE]
IC50 [1]: > 10 µM | IC50 (HCT-15 [2]): 1.6 µM | IC50 [3]: 0.3 µM | IC50 [4]: > 10 µM

C[C@@H]1O[C@@H](O[C@H]2[C@H](OC(=O)[C@]34CCC(C)(C)C[C@H]3C3=CC[C@@H]5[C@@]6(C)C[C@H](O)[C@H](O[C@@H]7O[C@H](CO)[C@@H](O)[C@H](O[C@@H]8O[C@H](CO)[C@@H](O)[C@H](O)[C@H]8O)[C@H]7O)C(CO)(CO)[C@@H]6CC[C@@]5(C)[C@]3(C)C[C@H]4O)OC[C@H](O)[C@@H]2O)[C@H](O)[C@H](O)[C@H]1O[C@@H]1OC[C@@H](O)[C@H](O[C@@H]2OC[C@](O)(CO)[C@H]2O)[C@H]1O [PLATYCODIN D2]
IC50 [1]: 5.7 µM | IC50 (HCT-15 [2]): 9.6 µM | IC50 [3]: 3.5 µM | IC50 [4]: 5.2 µM

C[C@@H]1O[C@@H](O[C@H]2[C@H](OC(=O)[C@]34CCC(C)(C)C[C@H]3C3=CC[C@@H]5[C@@]6(C)C[C@H](O)[C@H](O[C@@H]7O[C@H](CO)[C@@H](O)[C@H](O)[C@H]7O)C(CO)(CO)[C@@H]6CC[C@@]5(C)[C@]3(C)C[C@H]4O)OC[C@H](O)[C@@H]2O)[C@H](O)[C@H](O)[C@H]1O[C@@H]1OC[C@@H](O)[C@H](O[C@@H]2OC[C@](O)(CO)[C@H]2O)[C@H]1O [PLATYCODIN D]
IC50 [1]: 7.9 µM | IC50 (HCT-15 [2]): 5.7 µM | IC50 [3]: 3.9 µM | IC50 [4]: > 10 µM

C[C@@H]1O[C@@H](O[C@H]2[C@H](OC(=O)[C@]34CCC(C)(C)C[C@H]3C3=CC[C@@H]5[C@@]6(C)C[C@H](O)[C@H](O[C@@H]7O[C@H](CO)[C@@H](O)[C@H](O[C@@H]8O[C@H](CO)[C@@H](O)[C@H](O)[C@H]8O)[C@H]7O)[C@@](C)(CO)[C@@H]6CC[C@@]5(C)[C@]3(C)C[C@H]4O)OC[C@H](O)[C@@H]2O)[C@H](O)[C@H](O)[C@H]1O[C@@H]1OC[C@@H](O)[C@H](O[C@@H]2OC[C@](O)(CO)[C@H]2O)[C@H]1O [POLYGALACIN D2]
IC50 [1]: 5.8 µM | IC50 (HCT-15 [2]): 3.8 µM | IC50 [3]: 2.6 µM | IC50 [4]: 3.4 µM

C[C@@H]1O[C@@H](O[C@H]2[C@H](OC(=O)[C@]34CCC(C)(C)C[C@H]3C3=CC[C@@H]5[C@@]6(C)C[C@H](O)[C@H](O[C@@H]7O[C@H](CO)[C@@H](O)[C@H](O)[C@H]7O)[C@@](C)(CO)[C@@H]6CC[C@@]5(C)[C@]3(C)C[C@H]4O)OC[C@H](O)[C@@H]2O)[C@H](O)[C@H](O)[C@H]1O[C@@H]1OC[C@@H](O)[C@H](O[C@@H]2OC[C@](O)(CO)[C@H]2O)[C@H]1O [POLYGALACIN D]
IC50 [1]: > 10 µM | IC50 (HCT-15 [2]): 8.5 µM | IC50 [3]: 5 µM | IC50 [4]: 7.7 µM
